Tests used:
Type in all cases: functional
MCF7 = assay: Antiproliferative activity against human MCF7 cells assessed as cell growth at 100 uM after 48 hrs by alamar blue assay; conditions: MCF7, 48 h, read-out: Activity
How it was run: (§1)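 NCI three-cell-line primary screen. Cells are seeded and preincubated in microtiter plates. Compound is added at a single 10^-4 M concentration and cultures are incubated 48 h. The end-point is read with alamar blue. Results are given as percent growth relative to untreated control cells.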

NCI-H460 = assay: Antiproliferative activity against human NCI-H460 cells assessed as cell growth at 100 uM after 48 hrs by alamar blue assay; conditions: NCI-H460, 48 h, read-out: Activity; how it was run: as §1
SF-268 = assay: Antiproliferative activity against human SF268 cells assessed as cell growth at 100 uM after 48 hrs by alamar blue assay; conditions: SF-268, 48 h, read-out: Activity; how it was run: as §1

COc1ccc(/C=N/c2nc3[nH]nc(C)n3c(=O)c2S(=O)(=O)NN2C(=O)C(CN3CCOCC3)SC2c2ccc(Cl)cc2)cc1 (stereo not drawn)
growth at 100 µM (MCF7): 94% | growth at 100 µM (NCI-H460): 68% | growth at 100 µM (SF-268): 95%

COc1ccc(/C=N/c2nc3[nH]nc(C)n3c(=O)c2S(=O)(=O)NN2C(=O)C(CN3CCOCC3)SC2c2ccc(C)cc2)cc1 (stereo not drawn)
growth at 100 µM (MCF7): 67% | growth at 100 µM (NCI-H460): 63% | growth at 100 µM (SF-268): 82%

COc1ccc(/C=N/c2nc3[nH]nc(C)n3c(=O)c2S(=O)(=O)NN2C(=O)C(CN3CCN(C)CC3)SC2c2ccc(C)cc2)cc1 (stereo not drawn)
growth at 100 µM (MCF7): 55% | growth at 100 µM (NCI-H460): 109% | growth at 100 µM (SF-268): 102%

COc1ccc(/C=N/c2nc3[nH]nc(C)n3c(=O)c2S(=O)(=O)Nc2ccc(Cl)cc2)cc1
growth at 100 µM (MCF7): 87% | growth at 100 µM (NCI-H460): 102% | growth at 100 µM (SF-268): 87%

COc1ccc(/C=N/c2nc3[nH]nc(C)n3c(=O)c2S(=O)(=O)NN2C(=O)C(CN3CCN(C)CC3)SC2c2ccc(Cl)cc2)cc1 (stereo not drawn)
growth at 100 µM (MCF7): 102% | growth at 100 µM (NCI-H460): 86% | growth at 100 µM (SF-268): 106%

COc1ccc(/C=N/c2nc3[nH]nc(C)n3c(=O)c2S(=O)(=O)Nc2ccc(C)cc2)cc1
growth at 100 µM (MCF7): 83% | growth at 100 µM (NCI-H460): 89% | growth at 100 µM (SF-268): 85%

COc1ccc(/C=N/c2nc3[nH]nc(C)n3c(=O)c2S(=O)(=O)NN2C(=O)CSC2c2ccc(Cl)cc2)cc1 (stereo not drawn)
growth at 100 µM (MCF7): 90% | growth at 100 µM (NCI-H460): 88% | growth at 100 µM (SF-268): 84%

COc1ccc(/C=N/c2nc3[nH]nc(C)n3c(=O)c2S(=O)(=O)NN2C(=O)CSC2c2cccs2)cc1 (stereo not drawn)
growth at 100 µM (MCF7): 89% | growth at 100 µM (NCI-H460): 106% | growth at 100 µM (SF-268): 98%

COc1ccc(/C=N/c2nc3[nH]nc(C)n3c(=O)c2S(=O)(=O)N/N=C/c2ccc(C)cc2)cc1
growth at 100 µM (MCF7): 87% | growth at 100 µM (NCI-H460): 83% | growth at 100 µM (SF-268): 93%

COc1ccc(/C=N/NS(=O)(=O)c2c(/N=C/c3ccc(OC)cc3)nc3[nH]nc(C)n3c2=O)cc1
growth at 100 µM (MCF7): 83% | growth at 100 µM (NCI-H460): 55% | growth at 100 µM (SF-268): 85%

COc1ccc(/C=N/c2nc3[nH]nc(C)n3c(=O)c2S(=O)(=O)NN2C(=O)CSC2c2ccc(OC)cc2)cc1 (stereo not drawn)
growth at 100 µM (MCF7): 91% | growth at 100 µM (NCI-H460): 118% | growth at 100 µM (SF-268): 94%

COc1ccc(/C=N/c2nc3[nH]nc(C)n3c(=O)c2S(=O)(=O)N/N=C/c2cccs2)cc1
growth at 100 µM (MCF7): 66% | growth at 100 µM (NCI-H460): 13% | growth at 100 µM (SF-268): 62%

COc1ccc(/C=N/c2nc3[nH]nc(C)n3c(=O)c2S(=O)(=O)Nc2ccc(OC)cc2)cc1
growth at 100 µM (MCF7): 86% | growth at 100 µM (NCI-H460): 82% | growth at 100 µM (SF-268): 91%

COc1ccc(/C=N/c2nc3[nH]nc(C)n3c(=O)c2S(=O)(=O)N/N=C/c2ccc(Cl)cc2)cc1
growth at 100 µM (MCF7): 93% | growth at 100 µM (NCI-H460): 73% | growth at 100 µM (SF-268): 101%

COc1ccc(/C=N/c2nc3[nH]nc(C)n3c(=O)c2S(=O)(=O)NN)cc1
growth at 100 µM (MCF7): 43% | growth at 100 µM (NCI-H460): 45% | growth at 100 µM (SF-268): 55%

COc1ccc(/C=N/c2nc3[nH]nc(C)n3c(=O)c2S(=O)(=O)NN2C(=O)CSC2c2ccc(C)cc2)cc1 (stereo not drawn)
growth at 100 µM (MCF7): 72% | growth at 100 µM (NCI-H460): 67% | growth at 100 µM (SF-268): 63%

Source: ChEMBL document CHEMBL1153046, “Synthesis and antitumor activity of substituted triazolo[4,3-a]pyrimidin-6-sulfonamide with an incorporated thiazolidinone moiety” (2009)
